Bioassay records deposited in PubChem by several laboratories.
Hits are enriched below; roughly 2.3% of the tested compounds scored in any of these assays.
PAFAH1B3 inh – PAFAH1B3 enzyme inhibitors, primary screen, biochemical, fluorescence polarization, human; recombinant PAFAH1B3, FP-rhodamine probe; inhibition, % at 3.39 µM; 340,000 compounds, 0.28% hits; AID 492972, 2010;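 active = inhibition above the screen-wide average of all tested compounds plus 3 SD, cut at about 25% in these data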
Target sequence (Q15102 whole entry, looked up): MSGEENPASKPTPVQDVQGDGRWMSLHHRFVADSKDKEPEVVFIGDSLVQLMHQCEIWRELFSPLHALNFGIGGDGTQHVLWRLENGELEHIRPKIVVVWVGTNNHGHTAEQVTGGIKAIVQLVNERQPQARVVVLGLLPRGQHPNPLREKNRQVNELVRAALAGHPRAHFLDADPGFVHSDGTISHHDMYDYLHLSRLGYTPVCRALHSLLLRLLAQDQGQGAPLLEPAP
TDP2 absorb – human TDP2 enzyme inhibitors, primary screen, biochemical, epi absorbance, recombinant enzyme. AID 720702, 2013. 370,000 compounds, 0.34% hits. inhibition, % at 12.8 µM. T5PNP hydrolysis, p-nitrophenol absorbance 415 nm;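 active = inhibition above the mean of all tested compounds plus 3 SD, set per campaign, cut at about 25% in these data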
Target sequence (O95551 whole entry, looked up): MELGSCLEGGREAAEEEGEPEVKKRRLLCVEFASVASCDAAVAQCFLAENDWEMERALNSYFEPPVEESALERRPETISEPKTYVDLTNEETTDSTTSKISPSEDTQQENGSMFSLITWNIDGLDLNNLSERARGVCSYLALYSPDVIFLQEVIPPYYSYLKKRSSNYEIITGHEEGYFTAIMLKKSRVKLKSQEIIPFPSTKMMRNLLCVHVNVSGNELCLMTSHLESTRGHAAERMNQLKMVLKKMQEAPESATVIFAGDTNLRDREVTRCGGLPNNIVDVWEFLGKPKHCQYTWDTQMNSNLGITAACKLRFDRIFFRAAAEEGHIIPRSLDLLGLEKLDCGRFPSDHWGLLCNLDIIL
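Test system: Human TDP2 enzyme | Reagent: 5 mM T5PNP | Compound dosing: 12.8 µM single point, 1% DMSO | Incubation: Enzyme reaction with compound for 2 h at 37 °C | Technique: p-Nitrophenol epi absorbance | Read-out: % inhibition relative to enzyme-containing and enzyme-free wells | Benchmarks: High control without enzyme, low control DMSO plus TDP2 | Replicates: Singlicate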
Apaf-1 inh – inhibitors of human Apaf-1 apoptosome, primary screen, biochemical, DEVD-Rh110 fluorescence, uHTS; AID 489030, 2010; inhibition, % at 20 µM; 330,000 compounds, 0.71% hits; reconstituted apoptosome caspase-3 activity; active = inhibition of at least 40% at 20 µM
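System: reconstituted apoptosome with Apaf-1, cytochrome c, caspase-9, procaspase-3, dATP; Signal: Rh110 fluorescence intensity; Schedule: 30 min compound preincubation, 50 min activation, room temperature; Reagent: cytochrome c trigger plus (Z-DEVD)2-Rh110 caspase-3 substrate.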
PAFAH1B2 inh – PAFAH1B2 enzyme inhibitors, primary screen, biochemical, fluorescence polarization, human; 340,000 compounds, 1.2% hits; Platelet-activating factor acetylhydrolase IB subunit alpha2 (Homo sapiens), P68402; recombinant PAFAH1B2, FP-rhodamine activity probe; AID 492953, 2010; inhibition, % at 3.39 µM;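 active = inhibition above the mean of all tested compounds plus 3 SD, cut at about 24% in these data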
PAFAH2 FP inh – PAFAH2 enzyme inhibitors, primary screen, biochemical, fluorescence polarization, human. Platelet-activating factor acetylhydrolase 2, cytoplasmic (Homo sapiens), Q99487. recombinant PAFAH2, FP-rhodamine activity probe. inhibition, % at 3.39 µM. 340,000 compounds, 0.99% hits. AID 492956, 2010;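 active = inhibition above the mean over all tested compounds plus 3 SD, cut at about 30% in these data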;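 note: inhibitors block probe labeling of enzyme so polarization drops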
PAFAH2 FP conf – PAFAH2 enzyme inhibitors, confirmation, biochemical, fluorescence polarization, human; shares compounds with PAFAH2 FP inh; recombinant PAFAH2, FP-rhodamine activity probe; inhibition, % at 3.39 µM; 2,300 compounds, 65% hits;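 active = mean inhibition over three repeats above a set limit taken from the earlier primary screen, cut at about 30% in these data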;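 note: inhibitor blocks binding of rhodamine activity probe so polarization falls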
Large screens that a line does not name were inactive (follow-up assays come after a bar, where shown).

C[C@@H](CO)N(Cc1cn(Cc2ccccc2)nn1)S(=O)(=O)c1ccc(F)cc1Br	none (no result: PAFAH1B3 inh, Apaf-1 inh, PAFAH1B2 inh, PAFAH2 FP inh)
CC(C)NC(=O)COC(=O)c1ccc(NS(=O)(=O)c2ccc3c(c2)OCCO3)cc1	PAFAH2 FP inh 51 | PAFAH2 FP conf 43
CCN(CC)c1ccc(/C=C(\C#N)C(N)=O)cc1	none (no result: Apaf-1 inh)
Cc1nn(-c2ccccc2)c(C)c1C(=O)OCC(=O)Nc1ccccc1	PAFAH2 FP inh 55 | PAFAH2 FP conf 43
NC(=O)c1ncn([C@@H]2O[C@H](C(=O)N[C@H](Cc3c[nH]c4ccccc34)C(=O)N3CCN(CC(=O)N4CCCC4)CC3)[C@@H](O)[C@H]2O)n1	none (no result: PAFAH1B3 inh, Apaf-1 inh, PAFAH1B2 inh, PAFAH2 FP inh)
O=C(COC(=O)CC1CCCC1)Nc1ccc(Cl)cc1	PAFAH2 FP inh 80 | PAFAH2 FP conf 74
O=S1(=O)c2ccc(Br)cc2OC[C@@H](Cc2ccccc2)N1Cc1cn(CCC2OCCO2)nn1	none (no result: PAFAH1B3 inh, Apaf-1 inh, PAFAH1B2 inh, PAFAH2 FP inh)
CCCCOCCCNC(=O)C[C@@H]1C[C@]2(C(=O)OCC)CCC3=C2N(CCC3)C1=O	none (no result: PAFAH1B3 inh, Apaf-1 inh, PAFAH1B2 inh, PAFAH2 FP inh)
Cc1ccn(C(=O)c2ccc(NC(=O)C3CC3)cc2)n1	PAFAH2 FP inh 63 | PAFAH2 FP conf 53
CN(C)S(=O)(=O)c1ccc(Cl)c(NC(=O)COC(=O)/C=C/c2ccc(S(=O)(=O)N3CCOCC3)cc2)c1	PAFAH2 FP inh 31 | PAFAH2 FP conf inactive
COc1ccc(C(=O)OCC(=O)NCC2CCCO2)cc1S(=O)(=O)N1CCCc2ccccc21 (stereo unspecified)	PAFAH2 FP inh 34 | PAFAH2 FP conf inactive
COC(=O)c1cc2c(c3c4cc(F)ccc4n(S(=O)(=O)c4cccc(C)c4)c13)C(=O)N(c1ccc(OC)cc1)C2	none (no result: PAFAH1B3 inh, Apaf-1 inh, PAFAH1B2 inh, PAFAH2 FP inh)
COc1cc(C(=O)OCC(=O)NC2CCCCCC2)ccc1OCC(C)C	PAFAH2 FP inh 88 | PAFAH2 FP conf 83
COc1cc(/C=N/NC(=O)CCn2c3ccccc3c3ccccc32)ccc1O	none
O=C(NC1CCCCN(Cc2cccc(C(F)(F)F)c2)C1=O)c1ccc(-c2ccccc2)cc1 (stereo unspecified)	none (no result: PAFAH1B3 inh, Apaf-1 inh, PAFAH1B2 inh, PAFAH2 FP inh)
CCOc1ccc(NC(=O)COC(=O)C2C3CC4OC(=O)C2C4C3)cc1 (stereo unspecified)	PAFAH2 FP inh 47 | PAFAH2 FP conf 40
CNc1ccc(Br)cc(C(=O)/C=C/c2cccc(Cl)c2Cl)c1=O	PAFAH2 FP inh 44 (no result: Apaf-1 inh) | PAFAH2 FP conf inactive
COc1ccc(C(=O)OCn2nnc3ccccc3c2=O)cc1	PAFAH2 FP inh 43 | PAFAH2 FP conf 37
O=C(O)CN1C(=O)/C(=C\c2ccccc2OCc2ccc(F)cc2)SC1=S	PAFAH2 FP inh 39 | PAFAH2 FP conf 35
CCc1ccc(C(=O)NC(=S)Nc2ccc(N3CCOCC3)cc2)cc1	none
Cc1ccc(S(=O)(=O)N2CC[C@@]3(Cc4ccccc4)Cc4ccccc4C[C@@H]23)cc1	none (no result: PAFAH1B3 inh, Apaf-1 inh, PAFAH1B2 inh, PAFAH2 FP inh)
COc1cc(NC(=O)c2[nH]c(C)c(C(C)=O)c2C)c(OC)cc1Cl	none (no result: PAFAH1B3 inh, Apaf-1 inh, PAFAH1B2 inh, PAFAH2 FP inh)
COc1cc(/C=C/C(=O)OCC(=O)Nc2cc(S(=O)(=O)N(C)C)ccc2Cl)ccc1O	PAFAH2 FP inh 60 | PAFAH2 FP conf 60
O=c1cc[nH]c2c(Cl)cccc12	none
CC(COc1cc(F)cc(F)c1)CN1CCC(C(O)(c2ccccc2)c2ccccc2)CC1 (stereo unspecified)	none (no result: PAFAH1B3 inh, Apaf-1 inh, PAFAH1B2 inh, PAFAH2 FP inh)
CCOc1ccc(NC(=O)COC(=O)CC2CCCCC2)cc1	PAFAH2 FP inh 45 | PAFAH2 FP conf 41
Cc1ccc(C(=O)OCC(=O)NCc2cccs2)cc1S(=O)(=O)N1CCOCC1	PAFAH2 FP inh 49 | PAFAH2 FP conf 38
O=C(CSc1nnc(-c2ccccc2)n1-c1ccc(Cl)cc1)c1ccc(Cl)cc1	none (no result: PAFAH1B3 inh, Apaf-1 inh, PAFAH1B2 inh, PAFAH2 FP inh)
CC(C)(C)c1ccc(C(=O)OCC(=O)NCc2ccco2)cc1	PAFAH2 FP inh 55 | PAFAH2 FP conf 57
COc1ccc(-c2ccc(=O)n(Cc3ccccc3)n2)cc1	none
Cc1ccc(C(=O)OCC(=O)NCc2cccs2)c(C)c1	PAFAH2 FP inh 32 | PAFAH2 FP conf inactive
CCOCCCNCC(O)c1ccccc1 (stereo unspecified)	none
CCCCCCCCN1CN2Cc3ccccc3C2CS1(=O)=O (stereo unspecified)	none (no result: PAFAH1B3 inh, Apaf-1 inh, PAFAH1B2 inh, PAFAH2 FP inh)
Cc1ccc(C)c(NC(=O)c2cccc3c2-c2ccccc2C3=O)c1	none (no result: PAFAH1B3 inh, Apaf-1 inh, PAFAH1B2 inh, PAFAH2 FP inh)
CN(C)S(=O)(=O)c1ccc(Cl)c(NC(=O)COC(=O)/C=C/c2ccco2)c1	PAFAH2 FP inh 46 | PAFAH2 FP conf 47
O=C(c1sccc1Cl)N1CCC(n2nnc3ncccc32)CC1	none (no result: PAFAH1B3 inh, Apaf-1 inh, PAFAH1B2 inh, PAFAH2 FP inh)
Cc1ccc(NC(=O)COC(=O)c2ccco2)cc1S(=O)(=O)N1CCOCC1	PAFAH2 FP inh 66 | PAFAH2 FP conf 60
COc1ccc(C(=O)OCC(=O)N2CCc3ccccc32)cc1S(=O)(=O)N1CCOCC1	PAFAH2 FP inh 68 | PAFAH2 FP conf 69
Cc1ccc(NC(=O)COC(=O)c2ccc(C)c(S(=O)(=O)N3CCOCC3)c2)cc1	PAFAH2 FP inh 71 | PAFAH2 FP conf 71
COc1cc(N)c(Cl)cc1C(=O)OCC(=O)NCC1CCCCC1	PAFAH2 FP inh 60 | PAFAH2 FP conf 52
COC(=O)[C@@H](Cc1ccccc1)NC(=O)[C@H]1CCC(=O)N1C(=O)OCc1ccccc1	PAFAH2 FP inh 41 | PAFAH2 FP conf inactive
COCCNC(=O)CCCCCNS(=O)(=O)c1ccc(C)cc1	none
O=C1OC2(CCCCC2)OC(=O)C1=CNc1nc2ccccc2s1	PAFAH2 FP inh 41 | PAFAH2 FP conf inactive
Cc1[nH]n(-c2ccccc2)c(=O)c1/C=N/N1CCOCC1	none
Cc1nn(-c2ccccc2)c(C)c1C(=O)OCC(=O)Nc1ccc2c(c1)OCO2	PAFAH2 FP inh 35 | PAFAH2 FP conf 30
O=C(CCC(NC(=O)OCc1ccccc1)C(=O)OCC(=O)N1CCCCC1)OCC(=O)N1CCCCC1 (stereo unspecified)	PAFAH2 FP inh 53 | PAFAH2 FP conf 48
N#Cc1ccccc1NC(=O)COC(=O)/C=C/c1ccc(S(=O)(=O)N2CCOCC2)cc1	PAFAH2 FP inh 51 | PAFAH2 FP conf 31
CCCC1CCC2(CCCN2CCOC(=O)Nc2ccc(Br)cc2)CC1 (stereo unspecified)	none (no result: PAFAH1B3 inh, Apaf-1 inh, PAFAH1B2 inh, PAFAH2 FP inh)
Cc1ccc(NC(=O)COC(=O)c2c(C)nn(-c3ccccc3)c2C)cc1	none
O=C(OCc1nnc(-c2ccc([N+](=O)[O-])cc2)o1)c1ccc(F)c(S(=O)(=O)N2CCOCC2)c1	PAFAH2 FP inh 30 | PAFAH2 FP conf inactive
CCC(=O)Nc1ccc(C(=O)n2nc(C)cc2C)cc1	none
